Columns and labels:
SK-OV-3 = assay: Cytotoxicity against human SKOV3 cells up to 25 uM; format: cell-based
How it was run: (§1)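 Cytotoxicity panel: four cancer lines (SK-MEL, KB, BT-549, SK-OV-3) and two non-cancer lines (Vero, LLC-PK11), tested up to a concentration of 25.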

KB = assay: Cytotoxicity against human KB cells up to 25 uM; format: cell-based; how it was run: as §1
Plasmodium falciparum [1] = assay: Antimalarial activity against Plasmodium falciparum D6 assessed as plasmodial LDH activity after 72 hrs; format: functional, organism-based; conditions: Plasmodium falciparum, D6, 72 h; read-out: IC50
How it was run: (§2)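 P. falciparum D6 (chloroquine-sensitive) and W2 (chloroquine-resistant) clones screened in vitro alongside Vero cytotoxicity, up to a highest concentration of 12.5; IC50 determined.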

BT-549 = assay: Cytotoxicity against human BT549 cells up to 25 uM; format: cell-based; how it was run: as §1
Vero [2] = assay: Cytotoxicity against african green monkey Vero cells up to 25 uM; format: cell-based; conditions: chlorocebus sabaeus; how it was run: as §1
[3] = Cytotoxicity against pig LLC-PK11 cells up to 25 uM; format: cell-based, Sus scrofa; how it was run: as §1
Vero [4] = assay: Cytotoxicity against african green monkey Vero cells at 12.5 uM; format: cell-based; conditions: chlorocebus sabaeus
How it was run: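 Mammalian kidney Vero cells screened in vitro for cytotoxicity, in parallel with the antimalarial screen, up to a highest concentration of 12.5.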

[5] = Selectivity index, IC50 for african green monkey Vero cells to IC50 for Plasmodium falciparum W2; format: functional
How it was run: (§3)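 Selectivity index is the cytotoxicity IC50 in Vero cells divided by the antimalarial IC50 against the stated P. falciparum clone (D6 or W2).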

[6] = Selectivity index, IC50 for african green monkey Vero cells to IC50 for Plasmodium falciparum D6; format: functional; how it was run: as §3
SK-MEL = assay: Cytotoxicity against human SK-MEL cells up to 25 uM; format: cell-based; how it was run: as §1
Plasmodium falciparum [7] = assay: Antimalarial activity against Plasmodium falciparum W2 assessed as plasmodial LDH activity after 72 hrs; format: functional, organism-based; conditions: Plasmodium falciparum, W2, 72 h; read-out: IC50; how it was run: as §2

Row | Compound | Activity (SK-OV-3) | Activity (KB) | IC50 (Plasmodium falciparum [1]) | Activity (BT-549) | Activity (Vero [2]) | Activity [3] | Activity (Vero [4]) | Ratio IC50 [5] | Ratio IC50 [6] | Activity (SK-MEL) | IC50 (Plasmodium falciparum [7])
1 | Cc1ccc(C2OOC(c3ccc(/C=N\c4cccnc4)cc3)OO2)cc1 (configuration not stated) | Non-toxic | Non-toxic | 0.75 µM | Non-toxic | Non-toxic | Non-toxic | Non-toxic | >16.4 | >17.6 | Non-toxic | 0.8 µM
2 | Cc1ccc(C2OOC(c3ccc(CNc4cccc(C)c4)cc3)OO2)cc1 (configuration not stated) |  |  | 2.64 µM |  |  |  | Non-toxic | >5.3 | >4.8 |  | 2.38 µM
3 | Cc1ccc(C2OOC(c3ccc(C(=O)N4CCN(c5ccccc5)CC4)cc3)OO2)cc1 (configuration not stated) |  |  | 4.03 µM |  |  |  | Non-toxic | >1.5 | >2.6 |  | 7.16 µM
4 | Cc1ccc(C2OOC(c3ccc(CNc4cccnc4)cc3)OO2)cc1 (configuration not stated) | Non-toxic | Non-toxic | 0.38 µM | Non-toxic | Non-toxic | Non-toxic | Non-toxic | >22.7 | >34 | Non-toxic | 0.57 µM
5 | COc1cc(NCc2ccc(C3OOC(c4ccc(C)cc4)OO3)cc2)cc(OC)c1 (configuration not stated) |  |  | 6.37 µM |  |  |  | Non-toxic | >1.2 | >1.8 |  | 9.2 µM
6 | Cc1ccc(C2OOC(c3ccc(CN(C)c4ccccc4)cc3)OO2)cc1 (configuration not stated) |  |  | 1.51 µM |  |  |  | Non-toxic | >6 | >8.4 |  | 2.11 µM
7 | COc1ccc(NCc2ccc(C3OOC(c4ccc(C)cc4)OO3)cc2)cc1 (configuration not stated) |  |  | 8.13 µM |  |  |  | Non-toxic | >1.2 | >1.5 |  | 10.2 µM
8 | CC(C)c1ccc(C2OOC(c3ccc(C=O)cc3)OO2)cc1 (configuration not stated) |  |  | 6.99 µM |  |  |  | Non-toxic | >4.9 | >2.2 |  | 3.11 µM
9 | CCc1ccc(C2OOC(c3ccc(C(=O)NCCCNc4ccnc5cc(Cl)ccc45)cc3)OO2)cc1 (configuration not stated) |  |  | 1.08 µM |  |  |  | Non-toxic | >3.7 | >8.2 |  | 2.43 µM
10 | CCCc1ccc(NCc2ccc(C3OOC(c4ccc(C)cc4)OO3)cc2)cc1 (configuration not stated) |  |  | 5.67 µM |  |  |  | Non-toxic | >2.8 | >2.3 |  | 4.19 µM
11 | CCc1ccc(C2OOC(c3ccc(C(=O)NCCCCCCO)cc3)OO2)cc1 (configuration not stated) |  |  | 3.36 µM |  |  |  | Non-toxic | >2.4 | >3.4 |  | 4.81 µM
12 | C[C@@H]1CC[C@H]2[C@@H](C)C(=O)O[C@@H]3O[C@@]4(C)CC[C@@H]1[C@]32OO4 [ARTEMISININ] |  |  | 0.03 µM |  |  |  | Non-toxic | >670 | >500 |  | 0.025 µM
13 | CC(C)c1ccc(C2OOC(c3ccc(CO)cc3)OO2)cc1 (configuration not stated) |  |  | 2.02 µM |  |  |  | Non-toxic | >7.9 | >7.4 |  | 1.89 µM
14 | Cc1ccc(C2OOC(c3ccc(/C=N\c4ccc(Cl)cc4)cc3)OO2)cc1 (configuration not stated) |  |  | 1.46 µM |  |  |  | Non-toxic | >8.2 | >8.2 |  | 1.46 µM
15 | CCc1ccc(C2OOC(c3ccc(C(=O)NCCCO)cc3)OO2)cc1 (configuration not stated) |  |  | 4.82 µM |  |  |  | Non-toxic | >2.6 | >2.6 |  | 4.82 µM
16 | Cc1ccc(C2OOC(c3ccc(CNc4ccccc4Cl)cc3)OO2)cc1 (configuration not stated) |  |  | 2.51 µM |  |  |  | Non-toxic | >4.3 | >4.8 |  | 2.76 µM
17 | CCCCNC(=O)c1ccc(C2OOC(c3ccc(CC)cc3)OO2)cc1 (configuration not stated) |  |  | 6.73 µM |  |  |  | Non-toxic | >1.8 | >1.9 |  | 6.99 µM
18 | Cc1ccc(C2OOC(c3ccc(CNc4ccc(F)cc4)cc3)OO2)cc1 (configuration not stated) |  |  | 2.09 µM |  |  |  | Non-toxic | >5.3 | >6 |  | 2.35 µM
19 | Cc1ccc(C2OOC(c3ccc(/C=N\CCO)cc3)OO2)cc1 (configuration not stated) |  |  | 2.82 µM |  |  |  | Non-toxic | >6.1 | >5.1 |  | 2.37 µM
20 | CCc1ccc(C2OOC(c3ccc(C=O)cc3)OO2)cc1 (configuration not stated) |  |  | 10.9 µM |  |  |  | Non-toxic | >2.6 | >1.4 |  | 5.99 µM
21 | Cc1ccc(C2OOC(c3ccc(CNc4cccc(O)c4)cc3)OO2)cc1 (configuration not stated) |  |  | 3.42 µM |  |  |  | Non-toxic | >3.2 | >3.7 |  | 3.95 µM
22 | Cc1ccc(C2OOC(c3ccc(/C=N\N)cc3)OO2)cc1 (configuration not stated) |  |  | 2.59 µM |  |  |  | Non-toxic | >9 | >9 |  | 1.26 µM
